ChEMBL document CHEMBL4325878, “SAR of a new antischistosomal urea carboxylic acid” (Bioorg Med Chem Lett, 2018)
Converted amounts (≈) assume the structure as drawn. The source made the active and inactive calls. No cut-off for these calls is given here.

Key:
[1] = Kinetic solubility of compound in pH 6.5 phosphate buffer at 10 mg/ml by nephelometry; assay type: physicochemical; conditions: read-out: Kinetic_solubility
In short: (§1)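 DMSO solutions of compound spiked into pH 6.5 phosphate buffer or 0.01 M HCl (approx. pH 2.0); nephelometry read-out, reported as a solubility concentration range.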

Schistosoma mansoni [2] = test: Antischistosomal activity against newly transformed Schistosoma mansoni cercariae at 10 uM after 72 hrs by microscopic analysis; assay type: functional, organism-based
In short: (§2)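 Newly transformed schistosomula and cultured adult S. mansoni were exposed in vitro to compound at 10 μM.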

[3] = Kinetic solubility of compound in 0.01 M HCL at 10 mg/ml at pH 2 by nephelometry; assay type: physicochemical; conditions: read-out: Kinetic_solubility; in short: as §1
L6 = test: Cytotoxicity against rat L6 cells up to 200 uM; assay type: cell-based
In short: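 Growth inhibition of rat L6 myoblasts was used as the host-cell cytotoxicity measure, testing compound at concentrations up to 200 μM.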

Schistosoma mansoni [4] = test: Antischistosomal activity against Schistosoma mansoni cercariae infected in NMRI mouse assessed as worm burden reduction at 100 mg/kg, po administered as single dose on day 49 of post infection and measured on day 21 of post treatment relative to control; assay type: functional; set-up: scale not given: the % may be the effect or the level left
In short: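 Single 100 mg/kg oral dose given to S. mansoni-infected mice; in vivo activity read as worm burden reduction versus an untreated control group, with statistical comparison to control.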

[5] = Intrinsic clearance in mouse liver microsomes assessed per mg protein after 60 mins in presence of NADPH; assay type: ADME, Microsome; conditions: 1 h
In short: (§3)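 In vitro intrinsic clearance determined in human and in mouse liver microsomes. Control incubations run without NADPH co-factor; parameters were not derived where compound was lost in those co-factor-free controls.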

Schistosoma mansoni [6] = test: Antischistosomal activity against adult stage of Schistosoma mansoni cercariae at 10 uM after 72 hrs by microscopic analysis; assay type: functional, organism-based; in short: as §2
[7] = Intrinsic clearance in human liver microsomes assessed per mg protein after 60 mins in presence of NADPH; assay type: ADME, Microsome; conditions: 1 h; in short: as §3
Schistosoma mansoni [8] = test: Antischistosomal activity against adult stage of Schistosoma mansoni cercariae after 72 hrs by microscopic analysis; assay type: functional
Schistosoma mansoni [9] = test: Antischistosomal activity against adult stage of Schistosoma mansoni infected in NMRI nude mouse administered as single oral dose on day 49 of post infection; assay type: functional; conditions: 1176 h

Question: Which solubility kinetic [1] does the source give for `CC(C)(C(=O)O)n1c(=O)[nH]c2cc(C(F)(F)F)c(F)cc21` here?
Answer: > 100 µg/mL

Question: What about the Activity (Schistosoma mansoni [2]) of the same molecule?
Answer: inactive

Question: And the solubility kinetic [3]?
Answer: 50 to 100 µg/mL (≈ 163 to 327 µM)

Question: And the Activity (L6)?
Answer: Non-Toxic

Question: And the Activity (Schistosoma mansoni [4])?
Answer: 0%

Question: What about the microsomal intrinsic clearance [5] of the same molecule?
Answer: < 7 µL/min

Question: And the Activity (Schistosoma mansoni [6])?
Answer: inactive

Question: What about the microsomal intrinsic clearance [7] of the same molecule?
Answer: < 7 µL/min

Question: With `CC(C)(NC(=O)Nc1ccc(F)c(C(F)(F)F)c1)C(N)=O` as the molecule, how does the solubility kinetic [1] read?
Answer: 50 to 100 µg/mL (≈ 163 to 325 µM)

Question: What about the Activity (Schistosoma mansoni [2]) of the same molecule?
Answer: inactive

Question: And the solubility kinetic [3]?
Answer: 50 to 100 µg/mL (≈ 163 to 325 µM)

Question: What about the Activity (L6) of the same molecule?
Answer: Non-Toxic

Question: What about the Activity (Schistosoma mansoni [4]) of the same molecule?
Answer: 38%

Question: What about the microsomal intrinsic clearance [5] of the same molecule?
Answer: 18 µL/min

Question: What about the Activity (Schistosoma mansoni [6]) of the same molecule?
Answer: inactive

Question: And the microsomal intrinsic clearance [7]?
Answer: 19 µL/min

Question: Which results are given for `O=C(Nc1ccc(F)c(C(F)(F)F)c1)NC1(C(=O)O)CCC1`?
Answer: solubility kinetic [1]: > 100 µg/mL; Activity (Schistosoma mansoni [2]): inactive; solubility kinetic [3]: 50 to 100 µg/mL (≈ 156 to 312 µM); Activity (L6): Non-Toxic; Activity (Schistosoma mansoni [4]): 21%; microsomal intrinsic clearance [5]: < 7 µL/min; Activity (Schistosoma mansoni [6]): inactive; microsomal intrinsic clearance [7]: 7 µL/min

Question: For `O=C(Nc1ccc(F)c(C(F)(F)F)c1)NC1(C(=O)O)CC1`, which solubility kinetic [1] is on record?
Answer: > 100 µg/mL

Question: And the Activity (Schistosoma mansoni [2])?
Answer: inactive

Question: What about the solubility kinetic [3] of the same molecule?
Answer: > 100 µg/mL

Question: What about the Activity (L6) of the same molecule?
Answer: Non-Toxic

Question: And the Activity (Schistosoma mansoni [4])?
Answer: 4%

Question: And the microsomal intrinsic clearance [5]?
Answer: < 7 µL/min

Question: And the Activity (Schistosoma mansoni [6])?
Answer: inactive

Question: And the microsomal intrinsic clearance [7]?
Answer: < 7 µL/min

Question: Which LC50 (Schistosoma mansoni [8]) does the source give for `O=C(C1CCCCC1)N1CC(=O)N2CCc3ccccc3C2C1` (stereo not given) [PRAZIQUANTEL] here?
Answer: 0.077 µM

Question: And the Activity (Schistosoma mansoni [4])?
Answer: 15%

Question: With `CC(C)(NC(=O)Cc1ccc(F)c(C(F)(F)F)c1)C(=O)O` as the molecule, how does the solubility kinetic [1] read?
Answer: 25 to 50 µg/mL (≈ 81.4 to 163 µM)

Question: And the Activity (Schistosoma mansoni [2])?
Answer: inactive

Question: What about the solubility kinetic [3] of the same molecule?
Answer: 50 to 100 µg/mL (≈ 163 to 325 µM)

Question: And the Activity (L6)?
Answer: Non-Toxic

Question: And the Activity (Schistosoma mansoni [4])?
Answer: 0%

Question: And the microsomal intrinsic clearance [5]?
Answer: < 7 µL/min

Question: What about the Activity (Schistosoma mansoni [6]) of the same molecule?
Answer: inactive

Question: And the microsomal intrinsic clearance [7]?
Answer: < 7 µL/min

Question: For `CC(C)(NC(=O)Nc1ccc(F)c(C(F)(F)F)c1)C(=O)O`, which solubility kinetic [1] is on record?
Answer: > 100 µg/mL

Question: What about the Activity (Schistosoma mansoni [2]) of the same molecule?
Answer: inactive

Question: And the solubility kinetic [3]?
Answer: 25 to 50 µg/mL (≈ 81.1 to 162 µM)

Question: What about the microsomal intrinsic clearance [5] of the same molecule?
Answer: < 7 µL/min

Question: And the Activity (Schistosoma mansoni [6])?
Answer: inactive

Question: And the microsomal intrinsic clearance [7]?
Answer: < 7 µL/min

Question: With `CC1(C)NC(=O)N(c2ccc(F)c(C(F)(F)F)c2)C1=O` as the molecule, how does the ED50 (Schistosoma mansoni [9]) read?
Answer: 172 mg/kg

Question: Which results are given for `CC(C)(C(=O)O)N1CCCN(c2ccc(F)c(C(F)(F)F)c2)C1=O`?
Answer: solubility kinetic [1]: > 100 µg/mL; Activity (Schistosoma mansoni [2]): inactive; solubility kinetic [3]: > 100 µg/mL; Activity (L6): Non-Toxic; Activity (Schistosoma mansoni [4]): 14%; microsomal intrinsic clearance [5]: < 7 µL/min; Activity (Schistosoma mansoni [6]): inactive; microsomal intrinsic clearance [7]: < 7 µL/min

Question: For `CCOC(=O)C(C)(C)NC(=O)Nc1ccc(F)c(C(F)(F)F)c1`, which solubility kinetic [1] is on record?
Answer: 3.1 to 6.3 µg/mL (≈ 9.22 to 18.7 µM)

Question: What about the Activity (Schistosoma mansoni [2]) of the same molecule?
Answer: inactive

Question: What about the solubility kinetic [3] of the same molecule?
Answer: 3.1 to 6.3 µg/mL (≈ 9.22 to 18.7 µM)

Question: What about the Activity (L6) of the same molecule?
Answer: Non-Toxic

Question: And the Activity (Schistosoma mansoni [4])?
Answer: 70%

Question: What about the Activity (Schistosoma mansoni [6]) of the same molecule?
Answer: inactive

Question: With `O=C(O)CNC(=O)Nc1ccc(F)c(C(F)(F)F)c1` as the molecule, how does the solubility kinetic [1] read?
Answer: > 100 µg/mL

Question: And the Activity (Schistosoma mansoni [2])?
Answer: inactive

Question: And the solubility kinetic [3]?
Answer: > 100 µg/mL

Question: And the Activity (L6)?
Answer: Non-Toxic

Question: What about the Activity (Schistosoma mansoni [4]) of the same molecule?
Answer: 49%

Question: What about the microsomal intrinsic clearance [5] of the same molecule?
Answer: < 7 µL/min

Question: And the Activity (Schistosoma mansoni [6])?
Answer: inactive

Question: And the microsomal intrinsic clearance [7]?
Answer: < 7 µL/min

Question: For `CC(C)(NC(=O)Nc1ccccc1)C(=O)O`, which solubility kinetic [1] is on record?
Answer: 50 to 100 µg/mL (≈ 225 to 450 µM)

Question: What about the Activity (Schistosoma mansoni [2]) of the same molecule?
Answer: inactive

Question: What about the solubility kinetic [3] of the same molecule?
Answer: > 100 µg/mL

Question: And the Activity (L6)?
Answer: Non-Toxic

Question: What about the Activity (Schistosoma mansoni [4]) of the same molecule?
Answer: 20%

Question: What about the microsomal intrinsic clearance [5] of the same molecule?
Answer: < 7 µL/min

Question: And the Activity (Schistosoma mansoni [6])?
Answer: inactive

Question: And the microsomal intrinsic clearance [7]?
Answer: < 7 µL/min

Question: For `CC(C)(C(=O)O)N1Cc2cc(F)c(C(F)(F)F)cc2NC1=O`, which solubility kinetic [1] is on record?
Answer: > 100 µg/mL

Question: What about the Activity (Schistosoma mansoni [2]) of the same molecule?
Answer: inactive

Question: What about the solubility kinetic [3] of the same molecule?
Answer: 50 to 100 µg/mL (≈ 156 to 312 µM)

Question: What about the Activity (L6) of the same molecule?
Answer: Non-Toxic

Question: And the Activity (Schistosoma mansoni [4])?
Answer: 0%

Question: And the microsomal intrinsic clearance [5]?
Answer: < 7 µL/min

Question: And the Activity (Schistosoma mansoni [6])?
Answer: inactive

Question: And the microsomal intrinsic clearance [7]?
Answer: < 7 µL/min

Question: With `CC(C)(CC(=O)Nc1ccc(F)c(C(F)(F)F)c1)C(=O)O` as the molecule, how does the solubility kinetic [1] read?
Answer: 25 to 50 µg/mL (≈ 81.4 to 163 µM)

Question: What about the Activity (Schistosoma mansoni [2]) of the same molecule?
Answer: inactive

Question: What about the solubility kinetic [3] of the same molecule?
Answer: 25 to 50 µg/mL (≈ 81.4 to 163 µM)

Question: What about the Activity (L6) of the same molecule?
Answer: Non-Toxic

Question: What about the Activity (Schistosoma mansoni [4]) of the same molecule?
Answer: 42%

Question: And the microsomal intrinsic clearance [5]?
Answer: < 7 µL/min

Question: What about the Activity (Schistosoma mansoni [6]) of the same molecule?
Answer: inactive

Question: And the microsomal intrinsic clearance [7]?
Answer: < 7 µL/min
